# CaV13 FRET inh – Primary screen for inhibitors of IQ motif and Ca2+-dependent inactivation inhibitor domain binding in CACNA1D, Förster resonance energy transfer in living cells, … | HEK cells, CFP/YFP FRET ICDI-IQ, plate reader, 10 min; percent FRET-ratio fall versus neutral wells | inhibition, % at 12.3 µM | 340,000 tested, 0.098% active | AID 743397;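 active means mean replicate inhibition of at least 30% and at least 1% of replicates passing that level; inconclusive means only one of the two criteria is met; inactive means neither criterion is met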;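 further: 0% = median of the neutral control wells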
# SIRT5 inh – SIRT5 desuccinylase inhibitors, primary screen, biochemical, fluorescence imaging, single point, set 5; Purified SirT5, succinyl-peptide AMC, trypsin-coupled fluorescence; inhibition, % at 15 µM; 330,000 tested, 1.1% active; AID 652115, 2013; in the data active means inhibition above about 15%; inconclusive means no clear call, values can overlap the other calls
# Target sequence (Q9NXA8 whole entry, looked up): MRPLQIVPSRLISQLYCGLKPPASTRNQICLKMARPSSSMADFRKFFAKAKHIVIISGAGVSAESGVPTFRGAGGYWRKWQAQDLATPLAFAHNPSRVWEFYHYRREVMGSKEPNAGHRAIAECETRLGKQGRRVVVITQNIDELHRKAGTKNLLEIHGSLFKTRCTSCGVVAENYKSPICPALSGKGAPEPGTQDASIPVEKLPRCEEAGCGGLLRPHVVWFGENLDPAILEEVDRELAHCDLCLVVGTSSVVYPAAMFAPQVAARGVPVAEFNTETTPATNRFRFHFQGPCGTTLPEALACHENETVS
# AF4-AF9 inh – inhibitors of AF4 peptide binding to AF9, primary screen, biochemical, AlphaScreen, biotin-AF4 peptide, FLAG-AF9, single point | inhibition, % at 10 µM | Protein AF-9 (Homo sapiens), P42568 | 350,000 tested, 0.47% active | AID 651704, 2012;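 active means every replicate reaching a set inhibition limit, whatever the replicate mean, cut at about 25% in these data; inconclusive means mean inhibition reaches that limit but some replicates miss it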;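 further: 0% = plate neutral control median and 100% = total signal loss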
# S100A4 inh HTS – inhibitors of S100A4-myosin IIA peptide binding, primary screen, biochemical, fluorescence polarization, TAMRA-MyoIIA peptide; inhibition, % at 10.7 µM; 360,000 tested, 0.14% active; AID 652163, 2013;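 active means mean inhibition of at least 70% across replicates, with every replicate also reaching that level; inconclusive means mean inhibition reaches 70% but some replicates fall short; inactive means mean inhibition below 70%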
# Target sequence (P26447 whole entry, looked up): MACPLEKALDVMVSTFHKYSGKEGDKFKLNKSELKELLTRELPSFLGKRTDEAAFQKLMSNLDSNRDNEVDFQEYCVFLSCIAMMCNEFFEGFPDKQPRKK
#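 Test system: S100A4 monomer protein; Medium: HEPES pH 7.2 with CaCl2, KCl, NaCl, DTT, Triton; Probe or stimulus: TAMRA-labelled myosin IIA heavy-chain peptide probe, 5 nM; Doses: one dose per compound; Times: polarization read 5 min after assay mix addition, stable 5–60 min; Benchmarks: neutral control DMSO, positive control TFP.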
# DENV2 CPE rescue – inhibitors of DENV2 cytopathic effect, primary screen, cell-based, plate reader, single concentration; DENV2-infected cells, cytopathic effect rescue; CPE inhibition, % at 9.99 µM; 350,000 tested, 1.7% active; AID 651640, 2012; in the data active means CPE inhibition above about 20%, passing the limit was not always enough; inconclusive means no clear call, values can overlap the other calls; tested in BHK-21 cells;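 further: 0% = median of neutral control wells and 100% = median of positive control wells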
# Numbers without * were called inactive; ? = inconclusive; · = no result shown. Sampled rows, rich in hits. Any-hit rate of the full collection: about 2.7%.
SMILES,CaV13 FRET inh,SIRT5 inh,AF4-AF9 inh,S100A4 inh HTS,DENV2 CPE rescue
Cc1noc(C)c1S(=O)(=O)Nc1ccc2c(c1)C(=O)N([C@@H](C)CO)C[C@@H](C)[C@H](CN(C)Cc1ccc(Cl)c(Cl)c1)OCCCC[C@@H](C)O2,·,20*,5,1,-2
COc1ccc(CCNC(=O)CN2C(=O)NC3(CCCCC3)C2=O)cc1,-12,-1,-8,-2,1
C[C@H]1CN([C@@H](C)CO)C(=O)c2cccc(NC(=O)Nc3ccccc3)c2O[C@@H]1CN(C)S(=O)(=O)c1cn(C)cn1,·,8,-1,0,47*
C[C@H]1CN([C@@H](C)CO)C(=O)c2cc(C3=CCCCC3)cnc2O[C@@H]1CN(C)Cc1ccc(C(=O)O)cc1,·,2,-3,7,9
C[C@H](O)C#Cc1cnc2c(c1)C(=O)N([C@@H](C)CO)C[C@H](C)[C@H](CN(C)C(=O)CN1CCOCC1)O2,·,6,-3,11,-5
COc1ccc(CN(C)C[C@H]2OCCCC[C@H](C)Oc3ccc(NC(=O)CCC(F)(F)F)cc3C(=O)N([C@@H](C)CO)C[C@H]2C)cc1,·,-1,0,4,-3
C[C@H](CO)N1C[C@H](C)[C@@H](CN(C)C(=O)C2CC2)Oc2cc(/C=C/c3ccccc3)ccc2S1(=O)=O,·,13,7,-3,?
COc1ccc(NC(=O)N(C)C[C@@H]2Oc3ccc(NS(=O)(=O)c4cccs4)cc3C(=O)N([C@H](C)CO)C[C@@H]2C)cc1,·,12,-3,3,7
N=C1/C(=C\c2ccc(SCc3ccccc3)o2)C(=O)N=C2SC(CC(=O)N3CCOCC3)=NN12,-20,6,·,-7,-3
O=C(C[C@@H]1C[C@H]2c3cc(NC(=O)Nc4ccc(C(F)(F)F)cc4)ccc3O[C@H]2[C@H](CO)O1)NCC1CC1,·,10,9,27,13
CNC[C@@H]1Oc2ccc(NS(=O)(=O)c3ccc(Cl)cc3)cc2CC(=O)N([C@@H](C)CO)C[C@@H]1C,·,1,-3,-2,41*
CCc1cc2c(=O)c(-c3nc4ccccc4n3C)coc2c(CN2CCCCC2)c1O,-18,34*,3,-4,1
COc1ccc(C(=O)C2CCCN(Cc3cn[nH]c3-c3ccccc3)C2)cc1OC (configuration not stated),4,29*,2,0,-2
C[C@H](CO)N1C[C@H](C)[C@H](CN(C)CC2CC2)OCc2ccccc2-c2c(n(C)c3ccccc23)C1=O,·,9,-3,90*,1
Cc1noc(C)c1S(=O)(=O)Nc1ccc2c(c1)C(=O)N([C@@H](C)CO)C[C@H](C)[C@H](CN(C)CC1CCCCC1)OCCCC[C@@H](C)O2,·,3,-2,68,1
COc1ccccc1/C=N/Nc1nc(C)cc(=O)[nH]1,40*,·,1,-1,8
CC(=O)c1ccc(NC(=S)N2CC(C)CC(C)C2)cc1 (configuration not stated),-14,16*,3,5,-3
O=C(C[n+]1ccccc1)N/N=C/c1ccc(F)cc1,-7,112*,-3,0,-3
COCC(=O)N1[C@H](CO)[C@@H]2c3ccccc3N(C(=O)c3cccc(OC)c3)C[C@@H]21,·,1,-14,1,-2
C[C@H]1CCCCO[C@H](CN(C)S(=O)(=O)c2ccc(Cl)cc2)[C@@H](C)CN([C@@H](C)CO)C(=O)c2cc(NS(=O)(=O)c3cccs3)ccc2O1,·,6,4,-17,?
C=C(C)COc1ccc(-c2nc(N)ncc2-c2ccc(OC)c(OC)c2)c(O)c1,-2,-4,6,-2,0
O=C(C[C@H]1CC[C@H](NC(=O)c2ccccn2)[C@H](CO)O1)NCc1cccc(F)c1,·,7,3,28,-3
CN(C)C(=O)CCc1ccc2c3c([nH]c2c1)[C@]1(C)[C@@H](C(=O)N2CCOCC2)C[C@H](CC(=O)NCc2ccco2)C(=O)N1CC3,-6,-8,0,-4,0
CC(C)C[C@H]1COc2cc(N3CC[C@H](O)C3)ccc2S(=O)(=O)N1,-7,33*,0,1,?
Cc1cc(CNC(=O)CC2C(=O)NCCN2Cc2ccccc2C(F)(F)F)on1 (configuration not stated),-7,29*,-1,10,-4
SMILES,CaV13 FRET inh,SIRT5 inh,AF4-AF9 inh,S100A4 inh HTS,DENV2 CPE rescue
CCCN1[C@@H]2c3ccc(-c4cccc(OC)c4)c(=O)n3C[C@@H]2[C@@H](CO)[C@@H]1C(=O)OC,·,16*,-1,-1,-6
CC(C)C[C@H](NC(=O)c1nc[nH]c1C(=O)NCC(=O)OCc1ccccc1)C(=O)OC(C)(C)C,21,21*,-4,-2,-2
CN1CCN(S(=O)(=O)c2ccc(SCCOc3ccccc3)nc2)CC1,-5,·,·,·,·
CO[C@H]1CN(C)C(=O)c2cc(NC(=O)c3ccc(Oc4ccccc4)cc3)ccc2OC[C@H](C)NC[C@@H]1C,·,5,·,1,0
[N-]=[N+]=Nc1ccccc1C[C@@]1(C(=O)N2CCOCC2)N=C(c2ccc(OCCCO)cc2)O[C@@H]1c1ccccc1,·,5,7,-4,-13
C[C@H]1CN([C@@H](C)CO)C(=O)c2cc(-c3cccc(C#N)c3)cnc2O[C@@H]1CN(C)C(=O)c1ccccn1,·,-7,-4,6,?
O=C(O)C1=C2C(=O)Nc3cccc(c32)C2(C1)C(=O)Nc1ccccc12 (configuration not stated),-13,35*,2,-9,14
O=C(CSc1n[nH]c(-c2ccco2)n1)Nc1ccc(Br)cc1,·,1,-2,-7,30*
COc1ccc2c3c(n(C)c2c1)[C@@H](CO)N(S(C)(=O)=O)CC31CN(C(=O)c2ccccn2)C1,·,3,2,14,34*
C/C=C/c1ccc([C@H]2[C@@H](CO)N(C(=O)C3CC3)C23CN(C(=O)NC(C)C)C3)cc1,·,-1,-12,-4,105*
CN(c1cccc(NC(=O)c2ccc(N(C)S(=O)(=O)c3ccccc3)cc2)c1)S(C)(=O)=O,5,1,3,3,-3
O=C(C[C@H]1C[C@@H]2c3cc(NC(=O)NC4CCCC4)ccc3O[C@@H]2[C@H](CO)O1)NCc1ccccn1,·,-1,-1,-5,-3
C[C@@H]1CCCCO[C@H](CN(C)S(=O)(=O)c2cccs2)[C@@H](C)CN([C@@H](C)CO)C(=O)c2cc(NS(=O)(=O)c3cccs3)ccc2O1,·,·,1,103*,10

# Assay outcomes as filed in PubChem BioAssay.
